Measured values reported in ChEMBL document CHEMBL4842351, “Synthesis and evaluation of novel and potent protease activated receptor 4 (PAR4) antagonists based on a quinazolin-4(3H)-one scaffold” (Eur J Med Chem, 2021).
One block for each compound: values may come before it. The source made the active and inactive calls. No cut-off for these calls is given here.

What was measured:
[1] = target: T1, Proteinase-activated receptor 4 (Homo sapiens) (UniProt Q96RI0); assay: Antagonist activity at PAR4 in human platelet-rich plasma assessed as inhibition of PAR4 AP AYPGKF-NH2-induced platelet aggregation at 0.2 uM by photo-turbidimetry assay relative to control; type: functional
T1 sequence (whole entry): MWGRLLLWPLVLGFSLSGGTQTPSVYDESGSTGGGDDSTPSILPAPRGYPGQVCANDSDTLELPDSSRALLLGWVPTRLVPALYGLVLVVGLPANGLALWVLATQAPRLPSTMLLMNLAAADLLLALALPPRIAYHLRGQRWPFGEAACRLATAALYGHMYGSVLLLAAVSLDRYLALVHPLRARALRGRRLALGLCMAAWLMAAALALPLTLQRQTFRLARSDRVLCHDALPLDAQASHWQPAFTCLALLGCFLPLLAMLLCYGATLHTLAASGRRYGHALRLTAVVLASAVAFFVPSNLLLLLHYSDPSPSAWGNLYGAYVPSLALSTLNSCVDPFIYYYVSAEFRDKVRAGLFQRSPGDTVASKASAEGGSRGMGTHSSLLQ
Procedure, shortened: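 Human PRP from donated blood, spun at 160×g for 15 min, then adjusted to 3×10⁸/mL with PPP (2000×g, 15 min). Compound or saline vehicle preincubated with PRP for 5 min at 37 °C. Aggregation induced by AYPGKF-NH₂; maximal aggregation measured by light transmittance for 5 min. Percent inhibition at a single point; IC50 from ≥5 concentrations by curve fitting.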

[2] = target: T2, Proteinase-activated receptor 1 (Homo sapiens, UniProt P25116); assay: Antagonist activity at human PAR1 expressed in Ga15-HEK293 cells assessed as reduction in PAR1 AP SFFLRR-NH2-induced cytosolic calcium incubated for 24 hrs by FLIPR - calcium mobilization assay; type: functional, cell-based
T2 sequence (P25116 whole entry): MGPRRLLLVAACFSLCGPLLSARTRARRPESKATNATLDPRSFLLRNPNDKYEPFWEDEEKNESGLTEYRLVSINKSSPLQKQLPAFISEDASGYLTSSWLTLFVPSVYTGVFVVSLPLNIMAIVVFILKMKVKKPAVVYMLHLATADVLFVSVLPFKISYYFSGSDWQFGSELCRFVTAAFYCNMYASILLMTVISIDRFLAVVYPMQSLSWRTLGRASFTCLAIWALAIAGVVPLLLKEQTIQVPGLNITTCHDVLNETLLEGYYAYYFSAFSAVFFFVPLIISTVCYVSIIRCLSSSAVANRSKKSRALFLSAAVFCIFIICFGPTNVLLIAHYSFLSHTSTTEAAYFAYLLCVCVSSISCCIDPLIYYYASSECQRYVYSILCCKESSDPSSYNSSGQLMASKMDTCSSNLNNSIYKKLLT
Procedure, shortened: (§1)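 HEK293/Gα15 cells stably expressing human PAR1, PAR2 or PAR4, seeded at 45,000 cells/well and grown for 24 h at 37 °C, 5% CO₂. Cells loaded with calcium dye for 60 min at 37 °C in the dark. Compounds diluted from DMSO in HBSS and preincubated in the dark at room temperature. Agonists: SFFLRR (PAR1), 2-furoyl-LIGRLO-NH₂ (PAR2), AYPGKF-NH₂ (PAR4). Fluorescence read on FLIPR; 10-point half-log curves; mean of ≥2 determinations.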

[3] = target: T3, Proteinase-activated receptor 2 (Homo sapiens, UniProt P55085); assay: Antagonist activity at human PAR2 expressed in Ga15-HEK293 cells assessed as reduction in PAR2 AP 2-furoyl-LIGRLO-NH2-induced cytosolic calcium incubated for 24 hrs by FLIPR - calcium mobilization assay; type: functional, cell-based; procedure, shortened: as §1
T3 sequence (P55085 whole entry): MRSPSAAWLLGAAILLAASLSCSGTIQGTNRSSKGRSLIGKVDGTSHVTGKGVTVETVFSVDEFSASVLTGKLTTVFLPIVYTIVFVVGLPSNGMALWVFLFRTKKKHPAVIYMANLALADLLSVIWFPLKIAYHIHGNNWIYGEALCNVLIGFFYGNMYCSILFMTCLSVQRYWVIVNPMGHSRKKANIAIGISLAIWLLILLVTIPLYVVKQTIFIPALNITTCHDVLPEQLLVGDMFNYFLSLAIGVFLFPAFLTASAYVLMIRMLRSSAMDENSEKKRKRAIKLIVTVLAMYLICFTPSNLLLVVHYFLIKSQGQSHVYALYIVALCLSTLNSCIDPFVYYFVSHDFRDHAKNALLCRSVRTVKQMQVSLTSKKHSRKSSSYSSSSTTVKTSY

[4] = target: T4, Proteinase-activated receptor 4 (Homo sapiens, UniProt Q96RI0); assay: Antagonist activity at human PAR4 expressed in Ga15-HEK293 cells assessed as reduction in PAR4 AP AYPGKF-NH2-induced cytosolic calcium incubated for 24 hrs by FLIPR - calcium mobilization assay; type: functional, cell-based; procedure, shortened: as §1
T4 sequence (Q96RI0 whole entry): T1 sequence (whole entry)

[5] = Metabolic stability in mouse liver microsomes assessed as intrinsic clearance incubated for 60 mins by LC-MS/MS analysis; type: ADME, Microsome; details: 1 h
Procedure, shortened: (§2)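 Human, rat or mouse liver microsomes in potassium phosphate buffer at pH ~7.4, warmed to 37 °C with compound (DMSO stock diluted in acetonitrile). Reaction started with NADPH; no-NADPH negative controls. Aliquots taken at 0 and 60 min, quenched in ice-cold acetonitrile with internal standard, and parent measured by LC/MS/MS. t1/2 = 0.693/k from ln concentration vs time; CLint derived from t1/2. Triplicate; mean ± SD.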

[6] = Cytotoxicity against HEK293T cells assessed as cell viability at 10 uM incubated for 48 hrs by CCK-8 assay; type: cell-based, HEK-293T; details: human, read-out: Activity
Procedure, shortened: (§3)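 HEK293 cells in exponential growth, 4000/well, left to adhere overnight, then exposed to three compound concentrations for 48 h. Equal-volume DMSO served as control. CCK-8 added for 2 h at 37 °C in the dark, absorbance read at 450 nm. Viability = OD sample/OD control × 100; mean ± SD, n=3.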

Platelet [7] = assay: Antiplatelet activity against SFLLRN-NH2-induced human platelet in platelet rich plasma assessed as inhibition of platelet aggregation at 10 uM by photo-turbidimetry method; type: functional, cell-based
Procedure, shortened: (§4)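 Human PRP prepared as for the aggregation assay and adjusted to 3×10⁸/mL. Compound preincubated for 5 min at 37 °C, then aggregation triggered by AYPGKF, SFLLRN, collagen, ADP or U46619. Maximum percent inhibition taken from 5 min light-transmittance traces. Mean ± SD, n=3.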

[8] = Metabolic stability in human liver microsomes assessed as half life incubated for 60 mins by LC-MS/MS analysis; type: ADME, Microsome
Platelet [9] = assay: Antiplatelet activity against U46619-induced human platelet aggregation in platelet in platelet rich plasma assessed as inhibition of platelet aggregation at 10 uM by photo-turbidimetry method; type: functional, cell-based; procedure, shortened: as §4
Platelet [10] = assay: Antiplatelet activity against ADP-induced human platelet aggregation in platelet in platelet rich plasma assessed as inhibition of platelet aggregation at 10 uM by photo-turbidimetry method; type: functional, cell-based; procedure, shortened: as §4
Platelet [11] = assay: Antiplatelet activity against AYPGKF-NH2-induced human platelet in platelet rich plasma assessed as inhibition of platelet aggregation at 10 uM by photo-turbidimetry method; type: functional, cell-based; procedure, shortened: as §4
[12] = Cytotoxicity against HEK293T cells assessed as cell viability at 1 uM incubated for 48 hrs by CCK-8 assay; type: cell-based, HEK-293T; details: human, read-out: Activity; procedure, shortened: as §3
[13] = Metabolic stability in rat liver microsomes assessed as intrinsic clearance incubated for 60 mins by LC-MS/MS analysis; type: ADME, Microsome; details: 1 h; procedure, shortened: as §2
Platelet [14] = assay: Antiplatelet activity against collagen-induced human platelet aggregation in platelet in platelet rich plasma assessed as inhibition of platelet aggregation at 10 uM by photo-turbidimetry method; type: functional, cell-based; procedure, shortened: as §4
[15] = Cytotoxicity against HEK293T cells assessed as cell viability at 20 uM incubated for 48 hrs by CCK-8 assay; type: cell-based, HEK-293T; details: human, read-out: Activity; procedure, shortened: as §3
[16] = Metabolic stability in human liver microsomes assessed as intrinsic clearance incubated for 60 mins by LC-MS/MS analysis; type: ADME, Microsome; details: 1 h
[17] = Metabolic stability in mouse liver microsomes assessed as half life incubated for 60 mins by LC-MS/MS analysis; type: ADME, Microsome; procedure, shortened: as §2
[18] = Metabolic stability in rat liver microsomes assessed as half life incubated for 60 mins by LC-MS/MS analysis; type: ADME, Microsome; procedure, shortened: as §2

SMILES: CCn1cnc2c(-c3nc4c(s3)CCCC4)cc(C)cc2c1=O
inhibition [1]: 26.8%

SMILES: COc1cc(Cl)c2nc(-c3cc(C)cc4c(=O)n(C(C)C)cnc34)sc2c1
inhibition [1]: 15.2%

SMILES: Cc1cc(-c2nc3c(s2)CCCC3)c2nc[nH]c(=O)c2c1
inhibition ([1]; filed as antagonist): 41.6%

SMILES: Cc1cc(-c2nc3c(Cl)cc(OCCN)cc3s2)c2ncn(C)c(=O)c2c1
inhibition [1]: 33.2%

SMILES: Cc1cc(-c2nccs2)c2ncn(C)c(=O)c2c1
inhibition [1]: 7.1%

SMILES: COc1cc(F)c2nc(-c3cc(C)cc4c(=O)n(C)c(C)nc34)sc2c1
inhibition [1]: 20.1%

SMILES: COc1cc(F)c2nc(-c3cc(C)cc4c(=O)n(C)cnc34)sc2c1
IC50 [2]: > 3.16 µM | IC50 [3]: > 1 µM | IC50 [4]: 0.0032 µM

SMILES: COc1cc(F)c2nc(-c3cccc4c(=O)n(C)cnc34)sc2c1
inhibition [1]: 18.7%

SMILES: CCOCn1cnc2c(-c3nc4c(Cl)cc(OC)cc4s3)cc(C)cc2c1=O
inhibition ([1]; filed as antagonist): 91.2%

SMILES: Cc1cc(-c2nc3c(Cl)cc(OCCNS(=O)(=O)c4ccc(Cl)cc4)cc3s2)c2ncn(C)c(=O)c2c1
inhibition [1]: 32.3%

SMILES: Cc1cc(-c2nc3c(Cl)cc(OCCNS(=O)(=O)c4ccc(Cl)cc4Cl)cc3s2)c2ncn(C)c(=O)c2c1
inhibition ([1]; filed as antagonist): 47.1%

More lines, main results first:

inhibition [1]: 19.8%
SMILES: Cn1cnc2c(-c3nc4c(s3)CCCC4)cccc2c1=O

inhibition ([1]; filed as antagonist): 47.6%
SMILES: CCCCc1cc(-c2nc3c(Cl)cc(OC)cc3s2)c2ncn(C)c(=O)c2c1

inhibition [1]: 18.8%
SMILES: CCn1cnc2c(-c3nc4c(F)cc(OC)cc4s3)cc(C)cc2c1=O

inhibition [1]: 36.5%
SMILES: CCn1cnc2c(-c3nc4c(Cl)cc(OC)cc4s3)cc(C)cc2c1=O

inhibition [1]: 8.7%
SMILES: Cc1cc(-c2nc3c(Cl)cc(OCCNS(=O)(=O)c4ccc(F)cc4)cc3s2)c2ncn(C)c(=O)c2c1

inhibition [1]: 10.2%
SMILES: COc1cc(F)c2nc(-c3cc(C)cc4c(=O)n(C(C)C)cnc34)sc2c1

inhibition [1]: 1.8%
SMILES: Cc1cc(-c2cccnc2)c2ncn(C)c(=O)c2c1

inhibition ([1]; filed as antagonist): 54.1%
SMILES: Cc1cc(-c2nc3c(Cl)cc(OCCNC(=O)OC(C)(C)C)cc3s2)c2ncn(C)c(=O)c2c1

IC50 [2]: > 3.16 µM | inhibition ([1]; filed as antagonist): 92.8% | IC50 [3]: > 1 µM | IC50 [4]: 0.0068 µM
SMILES: CCc1cc(-c2nc3c(Cl)cc(OC)cc3s2)c2ncn(C)c(=O)c2c1

CLH [5]: 19.3 mL/min/g | half-life [8]: 42.6 min | IC50 [2]: > 3.16 µM | CLH [13]: 78.1 mL/min/g | IC50 [3]: > 1 µM | CLH [16]: 36.6 mL/min/g | half-life [17]: 282 min | half-life [18]: 31.9 min | IC50 [4]: 0.00053 µM
SMILES: COc1cc(Cl)c2nc(-c3cc(C)cc4c(=O)n(C)cnc34)sc2c1
viability at 48 h, 10 µM [6]: 73.7% | Activity (Platelet [7]): inactive | Activity (Platelet [9]): inactive | Activity (Platelet [10]): inactive | Activity (Platelet [11]): Active | viability at 48 h, 1 µM [12]: 91.3% | Activity (Platelet [14]): inactive | viability at 48 h, 20 µM [15]: 59.3%
